# Compound activity from PubChem BioAssay.
# Compounds with a hit are over-represented: about 3.7% of the library has one in this group of screens.
# KCNK3 block: human KCNK3 channel inhibitors, primary screen, CHO cells, FluxOR thallium flux, B-score | B-score at 10 µM | FluxOR fluorescence; stronger effect = lower value | hit rate 0.84% among 340,000 | AID 602410, 2012;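 active means B-score under library mean minus 4 SD, starting fluorescence ratio at most library mean plus 5 SD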;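 further: more negative B-score means stronger inhibition of thallium flux through KCNK3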
# KCNQ1 block: inhibitors of human KCNQ1 channel, primary screen, cell-based, thallium flux, high-throughput. CHO-K1 KCNQ1, FluxOR thallium flux fluorescence; stronger effect = higher value. B-score at 10 µM. hit rate 1.3% among 310,000. AID 2642, 2010;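 active means compounds whose thallium flux B-score, printed positive for inhibition, exceeds three library SD while starting fluorescence stays within three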;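 further: channel opened by potassium depolarization with thallium stimulus after 20 min compound exposure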
# KCNQ1 act: potentiators or activators of KCNQ1 channel, primary screen, cell-based, thallium flux, high-throughput; CHO-K1 KCNQ1, thallium flux FluxOR fluorescence; stronger effect = higher value; B-score at 10 µM; hit rate 0.35% among 310,000; AID 2648, 2010;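 active means fluorescence ratio B-score, a plate-corrected score, at least three library SD, with initial intensity B-score within 5 SD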
#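 Assay system: stable KCNQ1 CHO-K1 line; medium: assay buffer, equal DMSO in all wells; timing: 90 min dye loading and 20 min compound exposure, both at room temperature; technique: kinetic FluxOR thallium fluorescence, 10-s 1-Hz baseline, 110-s post-stimulus read; read-out basis: B score of baseline-normalized fluorescence ratio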
# hERG protect: hERG rescue from dofetilide block, primary screen, cell-based, CHO-hERG, FluxOR thallium flux, dofetilide IC70; Voltage-gated inwardly rectifying potassium channel KCNH2 (Homo sapiens), Q12809; dofetilide IC70 present; activation (rescue from dofetilide block), less the hit threshold, % at 10 µM; hit rate 0.51% among 310,000;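 active means activation above the mean of controls blocked by dofetilide plus 5 SD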;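 further: thallium influx through hERG after potassium depolarization seen as dye fluorescence rise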
# KCNK9 inh: KCNK9 potassium channel inhibitors, primary screen, HEK293 cells, thallium flux; Potassium channel subfamily K member 9 (Homo sapiens), Q9NPC2; FluxOR thallium flux fluorescence; stronger effect = lower value; B-score at 10 µM; hit rate 1.2% among 310,000; AID 488922, 2010;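 active means ratio B-score over 3 SD below the library mean, with starting fluorescence within 5 SD of its mean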;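 further: negative B-score means less thallium flux so channel inhibition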
# Target sequence (Q9NPC2 whole entry, looked up): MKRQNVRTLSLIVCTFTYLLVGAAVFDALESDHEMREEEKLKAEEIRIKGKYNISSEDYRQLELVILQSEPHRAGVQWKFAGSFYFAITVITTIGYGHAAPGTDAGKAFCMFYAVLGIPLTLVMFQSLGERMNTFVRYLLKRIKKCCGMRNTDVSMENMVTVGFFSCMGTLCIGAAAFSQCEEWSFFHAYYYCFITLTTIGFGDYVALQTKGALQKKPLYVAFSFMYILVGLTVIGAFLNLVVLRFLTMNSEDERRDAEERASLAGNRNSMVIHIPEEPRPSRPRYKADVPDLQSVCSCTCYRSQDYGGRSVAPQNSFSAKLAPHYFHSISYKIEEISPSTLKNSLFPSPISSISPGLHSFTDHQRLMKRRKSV
# Kir21 block: inhibitors of mouse Kir2.1 inward-rectifier potassium channel; Inward rectifier potassium channel 2 (Mus musculus), P35561; HEK293-Kir2.1, FluxOR thallium flux fluorescence; stronger effect = lower value; B-score at 10 µM; hit rate 0.85% among 310,000; AID 1672, 2009;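 active means fluorescence ratio B-score at or below minus 3 SD of library scores, with starting-brightness B-score within 2 SD, cut at about -4.2 in these data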;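 further: channel flux triggered by added potassium and thallium sulfate stimulus; B-score of peak minus minimum fluorescence over baseline after thallium stimulus; more negative B-score means stronger Kir2.1 block with less thallium influx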
# KCNK3 confirm: retest of human KCNK3 channel inhibitors, confirmation, CHO cells, FluxOR thallium flux, triplicate; hit rate 99% among 2,400; ratio percent of control, % at 10 µM; FluxOR fluorescence; 0% buffer, 100% carvedilol maximal block; shares compounds with KCNK3 block;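 active means ratio percent of control, averaged over triplicates, above buffer control mean plus 5 SD, cut at about 64% in these data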;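 further: ratio is the fluorescence rise from min to max over baseline after thallium stimulus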
# KCNK3 noninduced: thallium flux inhibition in non-induced cells, primary screen, counter-screen for KCNK3 inhibitor project, cell-based, non-induced KCNK3 line, FluxOR thallium, triplicate | non-induced KCNK3 parental cells; stronger effect = lower value | AID 651747, 2012 | thallium flux ratio (lower = more inhibition) at 10 µM | shares compounds with KCNK3 block | hit rate 40% among 2,400;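 active means thallium flux ratio, averaged over three wells, more than 5 SD below the buffer control mean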;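 further: host cells are CHO cells without KCNK3 induction; ratio is peak minus trough fluorescence over baseline then normalized to buffer controls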
# Numbers without * were called inactive; i = inactive; . = no result given.
SMILES,KCNK3 block,KCNQ1 block,KCNQ1 act,hERG protect,KCNK9 inh,Kir21 block,KCNK3 confirm,KCNK3 noninduced
CCCSc1nc(N2CCOCC2)c2c(c1C#N)CC(C)(C)SC2,-9.5*,i,i,-10,i,0.39,128*,0.12*
COc1ccc(C=CC(=O)c2ccc(OC)c(OC)c2O)cc1OC,i,.,.,.,.,.,.,.
O=C(c1ccccc1)c1cccc(NC(=O)c2ccco2)c1,i,i,i,-15,i,-0.12,.,.
O=C(O/N=C1\CCCCC1c1ccc([N+](=O)[O-])cc1[N+](=O)[O-])c1c(F)cccc1F (stereo not given),i,i,i,-10,i,0.99,.,.
CC(OC(=O)C1CCC1)C(=O)Nc1cc(Cl)cc(Cl)c1 (stereo not given),-9*,i,i,-12,i,-1.4,96*,i
COc1ccc(CNc2oc(Cc3cccc4ccccc34)nc2C#N)cc1,-14*,i,i,-9,i,-2.2,91*,0.15*
CCOc1ccc(-c2nc(CSCC(=O)N3CCN(c4cccc(OC)c4)CC3)c(C)o2)cc1,-12*,i,i,-15,i,1.1,138*,0.15*
COc1cc(C(=O)Nc2ccc3c(c2)ncn3C(C)(C)C)cc(OC)c1OC,-9.3*,i,i,-9,i,-1.4,75*,i
O=[N+]([O-])c1ccc(-c2n(-c3ccccn3)c3ccccc3[n+]2-c2ccccn2)cc1,i,i,i,-13,i,-0.62,.,.
NC(=O)c1nsc(C(=O)N(c2ccccc2)C(C(=O)NC2CCCCC2)c2ccc(O)cc2)c1N (stereo not given),i,i,i,-20,i,-1.4,.,.
Cc1ccc(NC(=O)CCNS(=O)(=O)c2ccc(Br)cc2)cc1S(=O)(=O)N1CCOCC1,i,i,i,-14,i,-1.4,.,.
CCOCC(=O)NC1CCc2cc(OC)c(OC)c(OC)c2-c2ccc(SC)c(=O)cc21 (stereo not given),i,.,.,.,.,.,.,.
CC(C)C(C)NC(=O)COc1ccc(OCc2ccccc2)cc1 (stereo not given),i,i,i,-11,i,1.8,.,.
Cc1ccccc1NC(C)C(=O)N/N=C/c1ccccc1OCc1cccc(Br)c1 (stereo not given),-11*,i,i,-10,i,1,92*,0.16*
O=C(O)C1CCCN1C(=O)NC1CCCCC1 (stereo not given),i,i,i,-5,i,0.5,.,.
Cn1c(N)c(C(=O)COC(=O)/C=C/c2ccc(Cl)c(Cl)c2)c(=O)n(C)c1=O,i,.,.,.,.,.,.,.
Cc1cc(C)nc(N(C#N)Cc2cccc3ccccc23)n1,-9.2*,i,i,-6,i,-1.1,74*,i
O=[N+]([O-])c1ccc(-c2ccc(/C=N/Nc3nc(N4CCCC4)nc(N4CCCC4)n3)o2)cc1,-9.8*,7*,i,-19,i,-0.8,141*,0.11*
Cc1ccc([N+](=O)[O-])c(OCCCN2CCC(Cc3ccccc3)CC2)c1,-8.8*,7*,i,-19,i,-9.9*,119*,0.13*
CC(C)c1ccc(S(=O)(=O)Nc2ccc3c(c2)OCO3)cc1,-11*,.,.,.,.,.,122*,i
